Screening data as filed in PubChem BioAssay.
HSV augment: HSV replication enhancement; HSV replication augmentation in cells, fold increase; maximum fold increase; 220,000 compounds, 0.005% hits; AID 1956; in the data active = maximum fold increase above about 1.5; inconclusive = no clear call, values can overlap the other calls; tested in PC3 cells
Furin inh: human furin inhibition; inhibition, % at 20 µM or 30 µM; purified furin, fluorogenic substrate cleavage; P09958; 220,000 compounds, 0.061% hits; in the data active = inhibition above about 25%
Target sequence (P09958 108-714 limits assumed): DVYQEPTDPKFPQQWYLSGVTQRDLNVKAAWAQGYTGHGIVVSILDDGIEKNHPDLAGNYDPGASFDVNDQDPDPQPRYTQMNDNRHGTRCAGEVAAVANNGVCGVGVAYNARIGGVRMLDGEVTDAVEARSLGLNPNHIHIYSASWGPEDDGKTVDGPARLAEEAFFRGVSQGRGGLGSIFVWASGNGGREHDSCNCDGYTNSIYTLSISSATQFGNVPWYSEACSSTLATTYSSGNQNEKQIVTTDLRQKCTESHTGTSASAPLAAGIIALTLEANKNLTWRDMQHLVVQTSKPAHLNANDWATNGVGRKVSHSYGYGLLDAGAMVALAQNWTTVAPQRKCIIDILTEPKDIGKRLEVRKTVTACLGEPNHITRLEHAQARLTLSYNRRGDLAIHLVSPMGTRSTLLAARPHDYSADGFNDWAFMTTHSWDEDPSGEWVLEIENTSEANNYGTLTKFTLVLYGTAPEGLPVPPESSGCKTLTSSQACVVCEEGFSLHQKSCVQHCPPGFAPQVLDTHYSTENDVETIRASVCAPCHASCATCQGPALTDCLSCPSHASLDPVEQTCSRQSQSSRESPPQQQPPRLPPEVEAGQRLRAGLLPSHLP
Autophagy HCS: modulators of autophagy; calls only at 10 µM (by protocol); MEF GFP-LC3 puncta imaging; test concentration mostly 10 µM; 190,000 compounds, 0.98% hits;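 active = percentage of spot-positive cells more than 3 SD above its plate mean, without a fluorescence outlier flag or 80% toxicity; inconclusive = no clear call, values can overlap the other calls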
Dynein cargo inh: blocks dynein driven cargo transport along microtubules | 3617.4 mouse cells, GR-EGFP nuclear translocation imaging; test concentration mostly 20 µM; stimulated with dexamethasone, 1 µM; active compounds read low | z-score, hits read low | 220,000 compounds, 0.47% hits | AID 1381;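 active = plate z-score of nuclear minus cytoplasmic receptor signal below a set negative limit, without overly bright fluorescence or cell loss, cut at about -3.5 in these data, passing the limit was not always enough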;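 also: z-score of nuclear minus cytoplasmic ring GR-EGFP intensity difference per well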
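Buffer or medium: tet-free, stripped-serum medium; reagent: dexamethasone at 1.0 µM final, 30 min; incubation: 48 h induction, 1 h compound, 30 min dex at 37 °C; measured by: formaldehyde fixation, Hoechst nuclear stain, 10x automated fluorescence imaging; read-out: nuclear-to-cytoplasmic GR-EGFP distribution per well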
Ins promoter up: MIN6 insulin promoter up-regulation; 190,000 compounds, 0.3% hits; z-score at 5 µM; MIN6 insulin promoter-GFP reporter, high-content imaging; active compounds read high;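 active = z-score above 3 at 5 µM with at least 500 cells counted in the well; inconclusive = wells under 500 cells, flagged as cytotoxic or low count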
INS promoter inh: TRM-6 insulin promoter activity inhibition | TRM-6 cells (human fetal islet line), insulin promoter-eGFP reporter, imaging; reporter expression induced with tamoxifen | inhibition, % at 2 µM | 130,000 compounds, 0.9% hits;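 active = inhibition above the mean plus 3 SD, with well images judged a real hit on visual review, cut at about 60% in these data, passing the limit was not always enough; inconclusive = inhibition over the cutoff but images rejected on review; inactive = inhibition not above the cutoff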
Dynein inh conf: dynein cargo transport inhibition, confirmation. 1,000 compounds, 69% hits. shares compounds with Dynein cargo inh. AID 463116. 3617.4 GR-EGFP nuclear translocation imaging, dexamethasone-induced. calls only at 20 µM;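 active = inhibition of receptor movement into the nucleus at or above a set limit in both runs, with normal cell brightness and cell count; inconclusive = limit reached in only one run, brightness and count normal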;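 also: dexamethasone at 1 µM final in well for 30 min; nuclear minus cytoplasmic GR-EGFP mean intensity difference in channel 2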
Of the large screens only hits and unclear results are named; the others gave an inactive call (follow-up assays come after a bar, where shown); ! = a repeat was not active. This is a sample that favours compounds with a hit; in the whole collection about 2% have one here.

Cc1c(N=Nc2c(O)n(Cc3ccccc3)c(=O)[nH]c2=O)c(=O)n(-c2ccccc2)n1C	none
CN1C(=O)NC(=O)/C(=C/c2ccc([N+](=O)[O-])o2)C1=O	none (no result: Autophagy HCS, INS promoter inh)
Cc1ccccc1-n1c(-c2ccoc2)nc2ccccc2c1=O	none (no result: INS promoter inh)
COc1ccc(OC)c(N2C(=O)NC(=O)/C(=C\c3ccc([N+](=O)[O-])s3)C2=O)c1	Dynein cargo inh -5.6 | Dynein inh conf active
O=c1c2ccccc2[nH]c(=S)n1-c1ccc(Br)cc1	none (no result: INS promoter inh)
COc1ccc(N2C(=O)NC(=O)/C(=C\c3ccccc3[N+](=O)[O-])C2=O)cc1	none (no result: INS promoter inh)
Cc1cc(C=O)c(C)n1C1CCCCC1	INS promoter inh 69
O=P(Oc1ccccc1)(Oc1ccccc1)c1ccccc1	none (no result: Autophagy HCS, INS promoter inh)
O=c1[nH]c2ccccc2c(=O)n1-c1cccc(Cl)c1	INS promoter inh 82
CC(C)c1ccc(N2C(=O)NC(=O)/C(=C/C=C/c3ccco3)C2=O)cc1	HSV augment inconclusive (no result: INS promoter inh)
CC(=NCc1ccc2c(c1)OCO2)c1c(O)n(-c2ccc(C)cc2)c(=O)[nH]c1=O	none (no result: Autophagy HCS, Ins promoter up, INS promoter inh)
Cc1cccc(NC(=O)C(C)N2CC=C(c3ccccc3)CC2)c1 (stereo not given)	none (no result: INS promoter inh)
CC(C)(O)[C@@H]1[C@H]2OC(=O)[C@@H]1[C@]1(O)C[C@H]3O[C@]34C(=O)O[C@H]2[C@]14C (tested in a mixture with another compound)	none (no result: Furin inh, Autophagy HCS, Dynein cargo inh, Ins promoter up, INS promoter inh)
Cc1ccc(N2C(=O)NC(=O)/C(=C/C=C/c3ccco3)C2=O)cc1	HSV augment inconclusive, Dynein cargo inh -4.5 (no result: INS promoter inh) | Dynein inh conf active
CCc1ccc(N2C(=O)NC(=O)/C(=C\C=C\c3ccco3)C2=O)cc1	HSV augment inconclusive, Dynein cargo inh -3.9 (no result: Autophagy HCS, INS promoter inh) | Dynein inh conf active
O=c1[nH]sc2cc(F)ccc12	Dynein cargo inh -4.9 | Dynein inh conf active
O=C1NC(=O)N(Cc2ccc(F)cc2)C(=O)/C1=C\C=C\c1ccco1	HSV augment inconclusive, Dynein cargo inh -5.1 (no result: Autophagy HCS, INS promoter inh) | Dynein inh conf active
O=C1NC(=O)N(c2ccccc2)C(=O)/C1=C\c1ccc([N+](=O)[O-])o1	none (no result: Autophagy HCS, INS promoter inh)
O=c1c2cc(Br)ccc2[nH]c(=S)n1-c1ccccc1	INS promoter inh 73
Cc1cc(C)cc(N2C(=O)NC(=O)/C(=C\C=C\c3ccco3)C2=O)c1	Dynein cargo inh -4.5 (no result: HSV augment) | Dynein inh conf active
O=c1cc(C(F)(F)F)c2cc3c4c(c2o1)CCCN4CCC3	HSV augment inconclusive, Dynein cargo inh -4.8 (no result: Ins promoter up) | Dynein inh conf active
CCN(CC)S(=O)(=O)c1cccc(N=Nc2c(O)n(CC)c(=S)n(CC)c2=O)c1	none (no result: Autophagy HCS, INS promoter inh)
CN1C(=O)NC(=O)/C(=C/c2ccc([N+](=O)[O-])s2)C1=O	Dynein cargo inh -5.5 (no result: Autophagy HCS, INS promoter inh) | Dynein inh conf active
O=[N+]([O-])c1ccc(NCc2ccccc2)c2nonc12	HSV augment inconclusive, Dynein cargo inh -6.8, Ins promoter up 13 (no result: INS promoter inh) | Dynein inh conf active
N=Cc1c(O)n(-c2cccc(Cl)c2)c(=O)[nH]c1=O	none
CN1CCN(S(=O)(=O)c2cnc(Cl)c(Br)c2)CC1	none (no result: INS promoter inh)
O=C1NC(=O)N(c2ccccc2)C(=O)/C1=C\c1ccc([N+](=O)[O-])s1	Dynein cargo inh -6 (no result: Autophagy HCS, INS promoter inh) | Dynein inh conf active
CC(=O)C1C2c3ccccc3O[C@@]1(C)N=c1s/c(=C/c3ccoc3)c(=O)n12 (stereo not given in full)	none (no result: HSV augment)
O=S(=O)(c1ccccc1)N1CN2CCN(C2)C1	INS promoter inh 86
Cc1nn(-c2ccccc2)c2c1C(c1ccc3c(c1)OCO3)SCC(=O)N2 (stereo not given)	INS promoter inh 79
CCOc1ccc(N2C(=O)/C(=C\c3cccs3)C(=O)NC2=S)cc1	Dynein cargo inh -4.4 | Dynein inh conf active
CC(=O)OC1(c2ccccc2)CC(C(C)(C)C)CN(C(C)(C)C)C1 (stereo not given)	none
O=C1NC(=O)N(c2ccccc2)C(=O)/C1=C\C=C\c1ccccc1	Dynein cargo inh -6 (no result: Autophagy HCS, INS promoter inh) | Dynein inh conf active
CCN1CC2([N+](=O)[O-])CC=C(Cl)C([N+](=O)[O-])(C1)C2 (stereo not given)	none
O=C1NC(=O)N(c2ccc(Br)cc2)C(=O)/C1=C/c1ccsc1	Autophagy HCS active
Cc1cc2c(C(F)(F)F)cc(=O)oc2c2c1NCCC2	HSV augment inconclusive (no result: Ins promoter up)
S=C(NC1CCCCC1)N1CCC(c2cnc[nH]2)CC1	none (no result: Furin inh, Autophagy HCS, Dynein cargo inh, Ins promoter up, INS promoter inh)
COc1cc(C2SCC(=O)Nc3c2c(C)nn3-c2ccccc2)cc(OC)c1OC (stereo not given)	none (no result: INS promoter inh)
Cc1cc2c(C(C)C)c(O)c(O)c(C=O)c2c(O)c1-c1c(C)cc2c(C(C)C)c(O)c(O)c(C=O)c2c1O	INS promoter inh 62! (no result: Ins promoter up)
